# Source: the EternaBench riboswitch data
# Tested on: MS2 coat protein
# Experiment: apparent Kd, MS2 coat protein; higher = weaker binding; RNA-MaP array
# Procedure, shortened: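 Apparent Kd was taken as the median of binding curves fitted cluster by cluster. The designed RNAs were made by transcription of sequenced DNA templates on an Illumina sequencing chip and exposed to fluorescently labeled MS2 coat protein (1.5 nM to 3 μM) at room temperature, with or without input ligand, for 0.8–1.5 h at the lowest and 10–20 min at the highest concentrations. Any design measured on fewer than 10 clusters was left out.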
# [1] = designed as: ON switch for theophylline, no ligand
# [2] = ligand present: theophylline, designed as: ON switch for theophylline
# [3] = designed as: ON switch for flavin mononucleotide, no ligand
# [4] = ligand present: flavin mononucleotide, designed as: ON switch for flavin mononucleotide
# [5] = designed as: OFF switch for flavin mononucleotide, no ligand
# [6] = ligand present: flavin mononucleotide, designed as: OFF switch for flavin mononucleotide
# [7] = designed as: OFF switch for tryptophan, no ligand
# [8] = ligand present: tryptophan, designed as: OFF switch for tryptophan
Sequence,apparent Kd [3] [nM],apparent Kd [4] [nM],apparent Kd [5] [nM],apparent Kd [6] [nM],other results
AAAAGACAUGAGGAUCACCCAUGUAGAGAUACCAGAUGCAUGGACAUCCCUUGGCAGCUCGUCACUUUCUAUAUUUUCCAGACGC,,,,,apparent Kd [1]: 46.9 nM; apparent Kd [2]: 21.9 nM
AAACACUCAUAAGGAUAUGCAGCGCUUAGACAUGAGGAUCACCCAUGUGAUGCAGGGAAGUCCCGGCAGAAGGUAAGUAAGUAC,14.4,13,,,
AAACCAUCAAACACAUGAGGAUCACCCAUGUCUAAAGAAAUGUAGGAUAUGUAAUACCUAGUCAAACAGAAGGACAUUCAAGAU,9.39,8.35,,,
AAAUAAAUAGCAGGAUAUGGGAAACAUGAGGAUCACCCAUGUCAUAAAUAGCGAAAAUAACACAUCCAGAAGGGCAAGAAUCAA,412,137,,,
AACAUGGAUCAAGGAUAUGCAAAGCGCUCGAUAAACAUGAGGAUCACCCAUGUGGCAGUCACAACGCAGAAGGUGACUAUAAUA,29.9,19.3,,,
AACGAAUGAGGAUAUACAUGAGGAUCACCCAUGUGAAAGGGAGGUUGAAGAUUUGACAGUAGAAGGCAUAUGAC,,,94.2,80,
AACUAACAUAGUUAACAACAUGAGGAUCACCCAUGUCGCAUGUAGGAUAUGGUAGAGGACACAACCCAGAAGGACAUAACAUAA,41.9,22.9,,,
AAGCGCAAAGGAUAUAGCCGAUCCAACAUGAGGAUCACCCAUGUGACUUCCGACAUCAAGCUAGAAGGUUGAUGCA,,,47.6,41,
AAGCUGGAGAAUACAUGAGGAUCACCCAUGUGGCUUCAUGCCUAGGAUAUUAGUGUGCAGAACUGUAAGAAGGAGGAUCUUUAA,,,10.3,8.56,
AAUAAACGAGGAUAUACAGAUCAAGAUUAUCUAGUGAUCCUACAUGAGGAUCACCCAUGUAGAAGGCGAGAACA,,,51.1,66.7,
AAUAGUUCUGGAGGAUAUUGUACAUGAGGAUCACCCAUGUUAUCUACUGCUAUGGUUGACCUGCGCAAGAAGGCCACGUUCCUG,,,12.6,20.5,
AAUCAUAAUAAAGGAUAUACAACACAACAGGUGGUAGAAGGAUAUGGAGAUGGAACACACAUGAGGAUCACCCAUGUAAAUAGC,13,9.95,,,
AAUCCAAGAAAUGAUACCAGUCCCACUCAGGACAUGAGGAUCACCCAUGUAAUACAGGGAGACCCUUGGCAGCAUCGAAUAAACA,,,,,apparent Kd [1]: 432 nM; apparent Kd [2]: 82.7 nM
ACAAGGCUUACAGGAUAUGUGCGUCAUACAAAACAUGAGGAUCACCCAUGUGCCCCAGCGUCUUCACAGAAGGGUACAAGCGUU,26.6,12.4,,,
ACACAUGAGGAUCACCCAUGUAGAUAUGGGCUCACUAUCACUAGAAGGACUUUGCUCUCUUGGAAGUAGGAUAUAGUACGCUGG,,,163,134,
ACACAUGAGGAUCACCCAUGUCGUGAGAGCUCAGUCGUGCGUUAGGAUAUCAUUCUGUUAGUGUUUGAGAAGGAACGGGUAACC,,,50.1,43.3,
ACAGUAAAUGUGUAGGAUAUGAACUAAACCACAUGAGGAUCACCCAUGUAACGAUUGGAUGGCCUUCAGAAGGACAGGGUUAUUGC,304,215,,,
ACAUGAGGAUCACCCAUGUACCAAGAACAUUGAUGCCUCCGAGAGGAUAUUUGCGGUAUAACACUAAAGAAGGCUCUACAAGUA,,,7.95,7.31,
ACAUGCUCUGAGGAUAUCAAUAAUCCCUAUUACUGAGAAGGCAGCACAUGAGGAUCACCCAUGUGAGGUGAGUC,,,34.5,58.8,
ACCAACCACACCCUUCACUGUUUUCGCCGCCGAGGACCGGUACGGCCGCCACUCGUACAAAGACAUGAGGAUCACCCAUGUGCCU,,,,,apparent Kd [7]: 14.5 nM; apparent Kd [8]: 21.4 nM
ACCGGACAUGAGGAUCACCCAUGUCUUGCAUAGGUAGGAUAUGAAUCAAGGACUUGAUCAUCAGAAGGACCCAGGC,8.44,7.13,,,
ACCUAGAGAUAGAAGGUUUAUAUGACCCUACAUGAGGAUCACCCAUGUUGUGGUAUUAUUCGUGAAAAGGAUAUAUCCCGUGAC,7.6,7.52,,,
ACUAGACAUGAGGAUCACCCAUGUGAGGAUAUCUUGCUAUGCACUAUGGGCCAACGGAAGAGAAGGCACUGGGA,,,45.7,93.2,
ACUCGAUUACACAACCCGACAUGAGGAUCACCCAUGUAUCCGAGAAGGGCUAAUAUAUUCAGGAAGCAGGAUAUCGAAUCAAUA,87.5,50.5,,,
ACUCGGCAUCAUGAUACCAGAGAGCCCGAGAUGCCUUAACACAUGAGGAUCACCCAUGUACUCCCUUGGCAGCAUCAUGCACUAU,,,,,"apparent Kd (designed as: OFF switch for theophylline, no ligand): 19.4 nM; apparent Kd (ligand present: theophylline, designed as: OFF switch for theophylline): 24.4 nM"
ACUUGUGAGUCGGCCGCCACUCACCGGUAGUGUCACUCGUUCACAAACAUGAGGAUCACCCAUGUGAGGACCGGGACAGUCGGGU,,,,,apparent Kd [7]: 17.2 nM; apparent Kd [8]: 25.8 nM
